The source of these data is publication PMC8245385 (Clinical Drug Investigation, 2021).

Data set [1] in a line: Safety and tolerability. It counts as in vivo, human. Conditions: doravirine 100 mg QD, islatravir 2.25 mg QD, alone or in combination; participants without HIV. The procedure, abridged: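 Safety was assessed throughout the study by adverse-event monitoring, physical examinations, vital signs, electrocardiography and laboratory safety tests. Investigators graded clinical adverse events as mild, moderate or severe in intensity. The analysis set was all participants given at least one dose of active study drug or placebo. Dosing was oral with water at the same time each day.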

The conditions of data set [2]: cited from earlier work.
The conditions of data set [3]: cited from earlier work. This is another data set of the same source.
Data set [4] is described as follows: Plasma pharmacokinetics in the doravirine/islatravir drug interaction study. It counts as in vivo, human. The procedure, abridged:
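Healthy adults were randomized and blinded. They took oral doravirine 100 mg or placebo QD for 5 days, then islatravir 2.25 mg QD for 14 days, then both for 5 days, with no washout and ≥10 h fasting before dosing on PK days. K2EDTA plasma went to validated LC-MS/MS (islatravir LLOQ 0.10 ng/mL). AUC0–24h used linear-up/log-down; GMRs came from a ln-scale mixed-effects model.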

The subject of data set [5] is CYP enzymes. The settings on record: cited from earlier work.
The conditions of data set [6]: cited from earlier work. This is another data set of the same source.
Where [7] appears, read: single oral doses, participants without HIV.

Structures are written as SMILES. Like-named read-outs stand apart in the source and are kept apart here.

What is called AUC(0-t) is the area under the concentration-time curve up to a stated or last time point. As a reminder, the Cmax is the peak of the concentration-time curve. In general, Tmax refers to the time from dosing to the highest level. Regarding `Cn1c(Cn2ccc(C(F)(F)F)c(Oc3cc(Cl)cc(C#N)c3)c2=O)n[nH]c1=O` [Doravirine], the Tolerability result in data set [1] is “generally well tolerated”. In addition, the Tolerability result in data set [2] (doses of up to 1,200 mg in clinical studies) is recorded as “generally well tolerated”. Moreover, in data set [3] (6–1200 mg orally), the Apparent terminal half-life was 12 to 21 h. Besides, the “Time to attainment of steady state” value in data set [3] (QD dosing, 200 mg orally) is given as “approximately 5 days”. Also, in data set [3], the “Range of median Tmax previously reported” value was 1 to 4 h. Further, the “Reduction of doravirine exposure on coadministration with rifabutin” value in data set [3] (moderate CYP3A4 inducer) was 50%. Moreover, the “Reduction of doravirine exposure on coadministration with rifampin” value in data set [3] (strong CYP3A4 inducer) is 88%. For the same molecule, in data set [4] (doravirine 100 mg QD with vs without islatravir 2.25 mg QD), the “Doravirine C24h, GMR (90% CI), (doravirine + islatravir)/doravirine” value was 1.12 (0.95–1.32). For the same molecule, in data set [4] (human, plasma, oral, 100 mg), the AUC(0-t) was 34 µM·h, the Cmax turned out to be 2440 nM, the time of peak concentration (Tmax) was 2.5 h and the concentration at 24 h was 773 nM. In addition, in data set [5] (in vitro), the “Inhibition or induction of CYP enzymes” value is recorded as “not an inhibitor or inducer of CYP enzymes”.
As for `C#C[C@]1(CO)O[C@@H](n2cnc3c(N)nc(F)nc32)C[C@@H]1O` [Islatravir, 4'-Ethynyl-2-fluoro-2'-deoxyadenosine], the Tolerability result in data set [1] is listed as “generally well tolerated”. Besides, the Tolerability entry in data set [2] (treatment-naive people living with HIV-1, oral doses 0.5–30 mg) was “generally well tolerated”. Further, in data set [4] (human, plasma, oral, 2.25 mg), the AUC(0-t) is 0.254 µM·h, the concentration peaked (Cmax) at 63.5 nM and the Tmax is 0.52 h. For the same molecule, in data set [5], the “Metabolism by CYP enzymes” value is listed as “not metabolized by CYP enzymes”. In data set [6] (oral QD dosing), the “Time to steady-state plasma concentrations” value was ~14 days. Besides, in data set [6] (setting [7]), the Half-life of islatravir is 49 to 61 h and the “Time at which peak plasma concentrations were attained” value was ~ 0.5 h.
As for `C#C[C@]1(COP(=O)(O)OP(=O)(O)OP(=O)(O)O)O[C@@H](n2cnc3c(N)nc(F)nc32)C[C@@H]1O` [islatravir-TP], the “Time at which peak intracellular islatravir-TP concentrations were attained” value in data set [6] (after islatravir administration) is 6 to 24 h. Besides, the “Apparent terminal half-life of islatravir-TP” value in data set [6] (dosed daily to steady state) is given as “exceeded 7 days”. Besides, the “Time to steady state of intracellular islatravir-TP” value in data set [6] (oral QD dosing of islatravir) is ≤ 28 days. The “Intracellular half-life of islatravir-TP” value in data set [6] (single oral doses of islatravir) was 118 to 171 h.
